Data from ChEMBL document CHEMBL3124814, “Synthesis and Anti-HCV Activity of 4-Hydroxyamino α-Pyranone Carboxamide Analogues” (ACS Med Chem Lett, 2014).
pEC50: −log10 of the molar value.

How the values were obtained:
[1] = Cytotoxicity against human HuH7 cells expressing luciferase reporter gene after 3 days by WST-8 assay; assay type: cell-based, Huh-7
Summary of the method: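 LucNeo#2 subgenomic replicon cells, 50,000 cells/mL, pre-incubated 24 h in DMEM/10% FBS/antibiotics/1 mg/mL G418, then exposed 3 days to various compound concentrations without G418.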

[2] = (§1) Selectivity index, ratio of CC50 for human HuH7 cells to EC50 for HCV1b; set-up: species or system Huh-7
Summary of the method: (§2)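 Ratio of CC50 (WST-8 viable cell reduction) to EC50 (luciferase inhibition), both from LucNeo#2 replicon cells treated 3 days with compound in G418-free medium.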

Hepatitis C virus [3] = experiment: Antiviral activity against HCV1b infected in human HuH7 cells expressing luciferase reporter gene assessed as reduction of luciferase activity after 3 days; assay type: functional, organism-based, Hepacivirus hominis; details: genotype 1b, Huh-7, 72 h
Summary of the method: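 Subgenomic HCV replicon cells with luciferase reporter (LucNeo#2), 50,000 cells/mL in DMEM + 10% FBS, antibiotics, 1 mg/mL G418 for 24 h; then 3 days with various compound concentrations in fresh medium lacking G418. Cells PBS-washed, lysed, luciferase read by luminometer; EC50 as concentration giving 50% inhibition of luciferase activity.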

Huh-7 = experiment: as §1; summary of the method: as §2
[4] = Cytotoxicity against human NNC2 cells assessed as GAPDH RNA level; assay type: cell-based
Summary of the method: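 NNC#2 full-genome replicon cells, 30,000 cells/mL, 24 h in DMEM/10% FBS/1 mg/mL G418, then 3 days with various concentrations without G418. GAPDH RNA, as cell-viability index, measured by real-time PCR simultaneously with HCV RNA; CC50 derived.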

Hepatitis C virus [5] = experiment: Antiviral activity against HCV1b infected in human NNC2 cells assessed as inhibition of viral RNA replication after 3 days by RT-PCR analysis; assay type: functional, organism-based, Hepacivirus hominis; details: genotype 1b, NNC2, 72 h
Summary of the method: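 Full-genome HCV RNA replicon cells (NNC#2), 30,000 cells/mL, held 24 h in DMEM + 10% FBS + 1 mg/mL G418, then 3 days in fresh G418-free medium with various concentrations.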

pEC50 (Hepatitis C virus [3]) | pEC50 (Hepatitis C virus [5]) | EC90 (Hepatitis C virus [5]) [µM] | Structure (SMILES) | CC50 at 72 h [1] [µM] | Ratio CC50/EC50 [2] | Ratio CC50/EC50 (Huh-7) | CC50 [4] [µM]
5.40 |  |  | O=C(NCCO)c1c(NO)cc(-c2ccc(Cl)cc2)oc1=O | > 20 | 5 |  | 
6.49 |  |  | O=C(Nc1ccc(F)cc1)c1c(NO)cc(-c2ccccc2)oc1=O | > 20 | 62.5 |  | 
5.40 |  |  | COC(=O)CNC(=O)c1c(NO)cc(-c2ccc(C)cc2)oc1=O | > 20 | 5 |  | 
5.85 |  |  | CNC(=O)c1c(NO)cc(-c2ccc(C)cc2)oc1=O | > 20 | 14.1 |  | 
6.25 |  |  | COc1ccc(-c2cc(NO)c(C(=O)Nc3ccccc3)c(=O)o2)cc1 | 16.2 | 28.9 |  | 
6.00 |  |  | O=C(Nc1ccc(O)cc1)c1c(NO)cc(-c2ccccc2)oc1=O | > 20 | 20 |  | 
6.35 |  |  | CCC[C@H](NC(=O)[C@@H]1[C@H]2CCC[C@H]2CN1C(=O)[C@@H](NC(=O)[C@@H](NC(=O)c1cnccn1)C1CCCCC1)C(C)(C)C)C(=O)C(=O)NC1CC1 [TELAPREVIR] | > 20 |  | 44.4 | 
5.84 |  |  | Cc1ccc(-c2cc(NO)c(C(=O)Nc3ccccc3)c(=O)o2)cc1 | > 20 | 13.8 |  | 
5.59 |  |  | Cc1ccc(-c2cc(NO)c(C(=O)NCCO)c(=O)o2)cc1 | > 20 | 7.7 |  | 
5.76 |  |  | CNC(=O)c1c(NO)cc(-c2ccc(F)cc2)oc1=O | > 20 | 11.4 |  | 
6.74 | 7.11 | 0.45 | Cc1ccc(NC(=O)c2c(NO)cc(-c3ccccc3)oc2=O)cc1 | > 20 | 111.1 |  | > 10
6.27 |  |  | Cc1ccccc1NC(=O)c1c(NO)cc(-c2ccccc2)oc1=O | > 20 | 37 |  | 
6.77 |  |  | COc1ccc(NC(=O)c2c(NO)cc(-c3ccccc3)oc2=O)cc1 | > 20 | 117.6 |  | 
5.93 |  |  | O=C(NCc1ccccc1)c1c(NO)cc(-c2ccc(F)cc2)oc1=O | > 20 | 16.9 |  | 
6.46 |  |  | O=C(Nc1ccccc1)c1c(NO)cc(-c2ccccc2)oc1=O | 11.6 | 33.1 |  | 
6.35 |  |  | O=C(NCCCO)c1c(NO)cc(-c2ccccc2)oc1=O | > 20 | 44.4 |  | 
6.24 |  |  | COc1ccc(-c2cc(NO)c(C(=O)NCc3ccccc3)c(=O)o2)cc1 | > 20 | 35.1 |  | 
6.54 |  |  | O=C(NCc1ccccc1)c1c(NO)cc(-c2ccccc2)oc1=O | > 20 | 69 |  | 
5.85 |  |  | COc1ccc(-c2cc(NO)c(C(=O)NCCO)c(=O)o2)cc1 | > 20 | 14.2 |  | 
6.46 |  |  | CNC(=O)c1c(-c2ccc(F)cc2)oc2cc(N(CCO)S(C)(=O)=O)c(C3CC3)cc12 [NESBUVIR] | > 20 | 57.1 |  | 
6.34 |  |  | Cc1ccc(NC(=O)c2c(NO)cc(-c3ccc(C)cc3)oc2=O)cc1 | > 20 | 43.5 |  | 
5.74 |  |  | COC(=O)CNC(=O)c1c(NO)cc(-c2ccccc2)oc1=O | > 20 | 10.9 |  | 

pEC50 (Hepatitis C virus [3]) | pEC50 (Hepatitis C virus [5]) | EC90 (Hepatitis C virus [5]) [µM] | Structure (SMILES) | CC50 at 72 h [1] [µM] | Ratio CC50/EC50 [2] | Ratio CC50/EC50 (Huh-7) | CC50 [4] [µM]
6.35 |  |  | CCCNC(=O)c1c(NO)cc(-c2ccccc2)oc1=O | > 20 | 44.4 |  | 
6.15 |  |  | CNC(=O)c1c(NO)cc(-c2ccc(OC)cc2)oc1=O | > 20 | 28.6 |  | 
6.17 |  |  | O=C(NCc1ccccc1)c1c(NO)cc(-c2ccc(Cl)cc2)oc1=O | > 20 | 29.4 |  | 
6.57 |  |  | Cc1cccc(NC(=O)c2c(NO)cc(-c3ccccc3)oc2=O)c1 | > 20 | 74.1 |  | 
5.97 |  |  | O=C(Nc1ccccc1)c1c(NO)cc(-c2ccc(F)cc2)oc1=O | 10.3 | 9.7 |  | 
5.53 |  |  | O=C(NCCO)c1c(NO)cc(-c2ccc(F)cc2)oc1=O | > 20 | 6.7 |  | 
6.48 |  |  | COC(=O)c1ccc(NC(=O)c2c(NO)cc(-c3ccccc3)oc2=O)cc1 | > 20 | 60.6 |  | 
6.40 |  |  | O=C(Nc1ccc(Cl)cc1)c1c(NO)cc(-c2ccccc2)oc1=O | > 20 | 50 |  | 
6.04 |  |  | Cc1ccc(-c2cc(NO)c(C(=O)NCc3ccccc3)c(=O)o2)cc1 | > 20 | 21.9 |  | 
5.51 |  |  | COC(=O)CNC(=O)c1c(NO)cc(-c2ccc(Cl)cc2)oc1=O | > 20 | 6.5 |  | 
5.71 |  |  | Cc1ccc(NC(=O)c2c(NO)cc(-c3ccc(F)cc3)oc2=O)cc1 | > 20 | 10.2 |  | 
5.83 |  |  | O=C(NCCO)c1c(NO)cc(-c2ccccc2)oc1=O | > 20 | 13.5 |  | 
5.84 |  |  | Cc1ccc(NC(=O)c2c(NO)cc(-c3ccc(Cl)cc3)oc2=O)cc1 | > 20 | 14 |  | 
5.71 |  |  | COC(=O)CNC(=O)c1c(NO)cc(-c2ccc(F)cc2)oc1=O | > 20 | 10.3 |  | 
6.25 |  |  | O=C(Nc1ccccc1)c1c(NO)cc(-c2ccc(Cl)cc2)oc1=O | 11 | 19.6 |  | 
5.53 |  |  | COC(=O)CNC(=O)c1c(NO)cc(-c2ccc(OC)cc2)oc1=O | > 20 | 6.7 |  | 
6.52 |  |  | O=C(Nc1ccc(Br)cc1)c1c(NO)cc(-c2ccccc2)oc1=O | > 20 | 66.7 |  | 
6.35 |  |  | CC(C)NC(=O)c1c(NO)cc(-c2ccccc2)oc1=O | > 20 | 44.4 |  | 
5.80 |  |  | COc1ccc(-c2cc(NO)c(C(=O)Nc3ccc(C)cc3)c(=O)o2)cc1 | > 20 | 12.5 |  | 
6.22 |  |  | CNC(=O)c1c(NO)cc(-c2ccccc2)oc1=O | > 20 | 33.3 |  | 
6.00 |  |  | CCNC(=O)c1c(NO)cc(-c2ccccc2)oc1=O | > 20 | 20 |  | 
6.11 |  |  | CNC(=O)c1c(NO)cc(-c2ccc(Cl)cc2)oc1=O | > 20 | 25.6 |  | 
